High-throughput results (PubChem)
A selection: hits, their analogues and other compounds. The true share with any hit is near 4.8%.
PAFAH1B2 FP inh: PAFAH1B2 enzyme inhibitors, primary screen, biochemical, fluorescence polarization, human | recombinant PAFAH1B2, FP-rhodamine activity probe | inhibition, % at 3.39 µM | 340,000 tested, 1.2% active;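 active means inhibition above the mean of all tested compounds plus 3 SD, cut at about 24% in these data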;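 further: 0% = enzyme with DMSO and 100% = wells lacking PAFAH1B2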
pPAFAH FP inh: pPAFAH enzyme inhibitors, primary screen, biochemical, fluorescence polarization, human | AID 463082, 2010 | 330,000 tested, 1.5% active | recombinant pPAFAH, FP-rhodamine probe fluorescence polarization | Platelet-activating factor acetylhydrolase (Homo sapiens), Q13093 | inhibition, % at 3.39 µM;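 active means inhibition above the mean inhibition across the screen plus 3 SD, cut at about 25% in these data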;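 further: inhibitors block binding of the rhodamine activity-based probe so polarization drops; 0% = enzyme with DMSO and 100% = wells lacking pPAFAH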
UCH37 inh: inhibitors of human UCH37 deubiquitinase, primary screen, biochemical, Ub-AMC cleavage, fluorescence; purified proteasome/UCH37; inhibition, % (test concentration not listed); 330,000 tested, 0.33% active;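 active means mean inhibition over replicate wells above about 20%, limit read from the data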;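 further: 0% = compound-free wells with enzyme and 100% = wells lacking proteasome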
Target sequence (Q9Y5K5 whole entry, looked up): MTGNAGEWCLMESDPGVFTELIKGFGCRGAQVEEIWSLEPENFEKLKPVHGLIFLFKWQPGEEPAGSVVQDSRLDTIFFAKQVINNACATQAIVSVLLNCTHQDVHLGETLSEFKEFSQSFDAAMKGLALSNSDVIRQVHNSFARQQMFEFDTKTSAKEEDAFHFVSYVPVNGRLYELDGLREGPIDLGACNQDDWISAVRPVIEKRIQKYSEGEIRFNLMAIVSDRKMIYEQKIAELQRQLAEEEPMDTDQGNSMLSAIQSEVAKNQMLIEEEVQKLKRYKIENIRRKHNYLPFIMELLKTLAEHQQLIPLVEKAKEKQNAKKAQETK
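Reagent: Ub-AMC substrate; assay system: Proteasome-associated human UCH37 deubiquitinase; controls: no-proteasome and no-compound wells; read-out: % inhibition of Ub-AMC cleavage fluorescence; timing: 30 min preincubation with enzyme, 25 min cleavage at room temperature; signal: AMC fluorescence from Ub-AMC cleavage, excitation 355 nm, emission 460 nm; buffer or medium: Tris-HCl pH 7.4 plus ovalbumin, ATP-MgCl2, DTT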
GRIN3A LBD mod: binders of NR3A ligand-binding domain, primary screen, biophysical, differential scanning fluorimetry, uHTS; Tm shift relative to glycine control, % at 25 µM; 340,000 tested, 2.5% active; NR3A LBD differential scanning fluorimetry, Tm shift; 0% = protein alone, 100% = glycine-bound protein;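 active means melting temperature shift of at least 10% of the positive control shift, at one fixed dose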
PAFAH1B3 FP inh: PAFAH1B3 enzyme inhibitors, primary screen, biochemical, fluorescence polarization, human; AID 492972, 2010; Platelet-activating factor acetylhydrolase IB subunit alpha1 (Homo sapiens), Q15102; recombinant PAFAH1B3, FP-rhodamine probe; 340,000 tested, 0.28% active; inhibition, % at 3.39 µM;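 active means inhibition above the screen-wide average of all tested compounds plus 3 SD, cut at about 25% in these data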;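 further: 0% = enzyme with DMSO only and 100% = wells lacking PAFAH1B3 protein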
Target sequence (Q15102 whole entry, looked up): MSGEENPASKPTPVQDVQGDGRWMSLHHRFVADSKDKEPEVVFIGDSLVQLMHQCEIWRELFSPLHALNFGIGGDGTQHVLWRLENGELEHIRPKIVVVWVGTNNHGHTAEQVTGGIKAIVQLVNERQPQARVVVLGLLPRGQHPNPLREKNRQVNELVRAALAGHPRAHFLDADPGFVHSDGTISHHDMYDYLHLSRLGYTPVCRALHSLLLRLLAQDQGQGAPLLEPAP
PAFAH2 FP inh: PAFAH2 enzyme inhibitors, primary screen, biochemical, fluorescence polarization, human. 340,000 tested, 0.99% active. Platelet-activating factor acetylhydrolase 2, cytoplasmic (Homo sapiens), Q99487. inhibition, % at 3.39 µM. recombinant PAFAH2, FP-rhodamine activity probe;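 active means inhibition above the mean over all tested compounds plus 3 SD, cut at about 30% in these data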;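 further: inhibitors block probe labeling of enzyme so polarization drops; 0% = enzyme with DMSO and 100% = wells lacking PAFAH2 protein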
* hit, by the source's call; . = not tested or not shown; ! = a repeat was not active.

SMILES | PAFAH1B2 FP inh | pPAFAH FP inh | UCH37 inh | GRIN3A LBD mod | PAFAH1B3 FP inh | PAFAH2 FP inh
CC(=O)Nc1ccc(S(=O)(=O)NC2(C(F)(F)F)NC(=O)N(c3ccc(C)cc3)C2=O)cc1 (centres undefined) | 7 | -4 | 3 | 10* | -10 | -2
OC(CNCc1ccccc1)(c1ccccc1)c1ccccc1 | 2 | 0 | 2 | 0 | -4 | 5
Cc1ccc(NCC(=O)N/N=C/c2ccc(-c3cccc(C(F)(F)F)c3)o2)cc1 | -2 | 14 | . | 25* | 8 | -5
O=C(Cc1csc(-c2ccccc2)n1)Nc1ccc(C(F)(F)F)cc1 | -4 | -5 | 4 | 13* | -6 | -6
CCOC(=O)c1ccc2c(c1)nc(SCC(O)=C(C#N)c1nc3ccccc3[nH]1)n2CC | . | . | -8 | . | . | .
O=C(COC(=O)c1cc[n+]([O-])cc1)Nc1ccccc1Cl | 2 | 3 | 4 | -2 | 8 | 7
Cc1cc(NC(=O)c2ccc(Cl)cc2)cc(C)c1OCC(=O)N1CCOCC1 | -1 | 3 | 2 | 13* | 7 | 0
Cc1c(C(=O)N/N=C/c2ccc(N(C)C)cc2)[nH]c2ccc(Cl)cc12 | 3 | 7 | . | 27* | 8 | -3
Fc1ccc(-c2csc(-c3ccncc3)n2)cc1 | -5 | 22 | -20 | 26* | 6 | 1
CC(C)(C)c1ccc(NC(=O)N2CCCN(c3ccc([N+](=O)[O-])cn3)CC2)cc1 | 25* | 6 | 2 | -2 | 1 | 4
COc1ccc2nc(C=NNC(=O)CCCCCNC(=O)OC(C)(C)C)ccc2c1 | . | . | -142 | . | . | .
COc1cccc(C=NNC(=O)c2c(-c3ccccc3)noc2C)c1 | . | . | 2 | . | . | .
C#CCOCCOCCOCCNc1nc(N2CCN(C(=O)CCCCCCCCCCNC(=O)Cn3cc(C[C@@H](C)O)nn3)CC2)nc(N2CCN(C(=O)CCCCCCCCCCNC(=O)[C@H](CCCCN)n3cc(C[C@@H](C)CC)nn3)CC2)n1 | -3 | -9 | . | 13* | 4 | 4
Cc1ccc(Sc2ncccc2C=NO)cc1 | . | . | -2 | . | . | .
Cc1ccc(OC(C)C(=O)Nc2ccc(S(=O)(=O)Nc3cc(C)on3)cc2)cc1 (centres undefined) | 3 | -1 | 0 | 16* | 1 | 7
Cc1ccc2c(c1)c(/C=C/c1cc[n+](C)cc1)c(C)n2C | -2 | . | . | 2 | 2 | -3
Cc1cc(C)cc(OCC(=O)OCC(=O)NC2CC2)c1 | -3 | 27* | 3 | -1 | 12 | 1
O=C(O)c1cccc(-n2c(O)c(C=C3N=c4ccccc4=N3)sc2=S)c1 | 5 | 29* | 7 | -3 | 5 | 3
O=C(Cn1c(/C=C/c2ccccc2)nc2ccccc21)Nc1ccc(F)cc1 | 0 | 3 | -288 | 14* | 5 | -5
Cc1cccc(N=Cc2c(O)cc(C)oc2=O)n1 | . | . | -3 | . | . | .
N#C/C(=C\c1cccs1)C(=O)c1ccccc1 | 5 | -4 | 3 | 14* | 13 | 5
Cn1cccc1C(=O)NN=Cc1c(Cl)cccc1Cl | . | . | 3 | . | . | .
CCCN(CCC)Cc1c(C(=O)NN=Cc2ccco2)nnn1-c1nonc1N | . | . | 2 | . | . | .
CN(C)S(=O)(=O)c1cccc(C(=O)Nc2ccc(C(=O)Nc3cccc(S(N)(=O)=O)c3)cc2)c1 | -4 | -3 | 3 | 21* | -6 | -11
Cc1ccc(S(=O)(=O)N2CCC(C(=O)Nc3ccc(S(=O)(=O)N4CCOCC4)cc3)CC2)cc1 | 2 | . | 4 | -6 | 3 | 5
SMILES | PAFAH1B2 FP inh | pPAFAH FP inh | UCH37 inh | GRIN3A LBD mod | PAFAH1B3 FP inh | PAFAH2 FP inh
CCc1sc(C(=O)Nc2ncccc2C)cc1C | 3 | 5 | 0 | 0 | 6 | 6
CN1CCc2cccc3c2[C@H]1Cc1ccc(O)c(O)c1-3 | 0 | 25*! | -4 | 12*! | 7 | 8
O=C(NCC1CCCO1)c1cccc(S(=O)(=O)Nc2ccc(F)cc2)c1 (centres undefined) | 7 | 25* | -3 | 1 | 9 | 1
N#Cc1c(N)nc2c(c1N)CC(=O)N2c1ccc(Cl)cc1 | 24* | 8 | 3 | -1 | 19 | 3
Cc1cc(C)cc(OCC(=O)OCC(=O)Nc2ccc(Cl)cn2)c1 | -2 | 17 | 3 | 3 | -5 | -1
Cc1ccsc1C=NNC(=O)c1cccc(S(=O)(=O)Nc2ccccc2Cl)c1 | . | . | 7 | . | . | .
COc1ccc2oc(=NO)c(C(=O)Nc3ccc(C)cc3)cc2c1 | . | . | 1 | . | . | .
CCOc1ccc(-c2c(C(=O)NN=Cc3ccc(OC)cc3)nnn2-c2nonc2N)cc1 | . | . | 0 | . | . | .
Cc1c(C(=O)Nc2ccc(S(=O)(=O)Nc3ncccn3)cc2)oc2ccccc12 | -5 | 9 | 3 | -2 | 10 | -1
CC(=NNC(=O)c1cc2ccccc2cc1O)C1C(=O)c2ccccc2C1=O | . | . | 16 | . | . | .
Cc1ccc2c(Cl)c(C(=O)NCC3CCCO3)sc2c1 (centres undefined) | 6 | 3 | 5 | -2 | -6 | 8
O=C(NCc1cccnc1)C(=O)NN=Cc1ccccc1[N+](=O)[O-] | . | . | 6 | . | . | .
CCN1C(=O)/C(=C/N(C)c2ccccc2)OC1=S | 5 | -4 | 9 | 4 | 2 | -4
O=c1c2ccccc2oc2c1ccc1ccccc12 | -3 | 4 | -19 | 18* | 8 | -1
Cc1cccc(NC(=O)Nc2ccc(S(N)(=O)=O)cc2)c1 | . | -3 | 4 | 5 | . | .
NC(=O)c1ccc(NC(=O)c2ccc(COc3ccccc3Br)cc2)cc1 | -1 | . | -1 | 22* | 3 | -7
O=C(N/N=C/c1cccc(O)c1)c1ccccc1O | 1 | 4 | . | 8 | 6 | 3
COc1ccccc1-[n+]1c(C)cc(/C=C2\Sc3ccccc3N2C)cc1C | 1 | 2 | 20* | 2 | 9 | -4
Cc1cc(C)c2c(-n3cccc3)c(C(=O)NNS(=O)(=O)c3ccc(Cl)cc3)sc2n1 | 37* | 7 | 1 | -11 | 2 | 8
CN(/N=C/c1ccc2c(c1)OCO2)c1ccccc1 | 5 | 2 | . | 11* | 1 | -3
CS(=O)(=O)Nc1ccc(C(=O)Nc2ccccc2Sc2ccccc2)cc1 | 5 | 30* | 2 | -16 | -1 | -3
